Experimental data pooled from the literature.
Protocols differ between the studies behind these lines.
Observed: metabolic stability
Species: human
Sample: liver microsomes

| Compound | concentration | pH | microsomal CLint [µL/min/mg] |
| --- | --- | --- | --- |
| CC1(C(F)F)NC(=O)N(c2ccc(F)c(C(F)(F)F)c2)C1=O (stereo not drawn) | – | – | < 7 |
| CCCCCCOc1ccc2c(=O)c3c([nH]c2c1)CCCC3 | 1 µM | pH 7.4 | 92.2 |
| COc1cc(NC(=O)Cn2ccc3ccc(-c4cnn(C)c4)cc32)cc(OC)c1OC | – | – | 62 |
| Cc1ccc(N(C)c2ccc(NC(=O)CN(C)c3ccccc3N3CCCC3=O)cc2)cc1 | – | – | 347 |
| Cc1[nH]c(C)c(S(=O)(=O)Nc2ccc(C(F)(F)F)c(Cl)c2Cl)c1C(=O)N1CCC(F)(F)C1 | – | – | 7.4 |
| Cc1ccc(N(C)c2ccc(NC(=O)CN(C)c3ccccc3N3CCCC3=O)cn2)cc1 | – | – | 216 |
| O=C1NC2(CCS(=O)(=O)CC2)C(=O)N1c1ccc(F)c(C(F)(F)F)c1 | – | – | < 7 |
| O=C(NCc1nc(-c2ccccc2)cs1)[C@H]1CCCN(C(=O)[C@@H]2CCCO2)C1 | 0.5 µM | – | 36 |
| O=c1c2c([nH]c3ccc(Oc4ccc(OC(F)(F)F)cc4)cc13)CCCC2 | 1 µM | pH 7.4 | 55.3 |
| Cc1[nH]c(C)c(S(=O)(=O)Nc2ccc(C(F)(F)F)c(Cl)c2)c1C(=O)N(C)C | – | – | 79 |
| COc1cnc(Nc2cnnc3ccc(-c4ccc(N5CCN(C)CC5)cc4)cc23)nc1 | – | – | 93 |
| O=c1c2ccc(OCc3cccc(OC(F)(F)F)c3)cc2[nH]c2cc(Cl)cc(F)c12 | 1 µM | pH 7.4 | 16.1 |
| CCS(=O)(=O)N1CCC2(CC1)NC(=O)N(c1ccc(F)c(C(F)(F)F)c1)C2=O | – | – | < 7 |
| O=c1c2c([nH]c3cc(Nc4ccc(OC(F)(F)F)cc4)ccc13)CCCC2 | 1 µM | pH 7.4 | 67 |
| CC1(C)NC(=O)N(c2ccc(F)c(OC(F)(F)F)c2)C1=O | – | – | < 7 |
| NCCCOCC(=O)N1CCC[C@H](C(=O)NCc2nc(-c3ccc(C4CC4)cc3)cs2)C1 | 0.5 µM | – | 11 |
| O=C1c2ccccc2C(=O)N1CCCN1CCN(C(c2ccc(F)cc2)c2ccc(F)cc2)CC1 | 100 ng/mL | – | 39 |
| CN(C)CCOc1ccc2c(=O)c3c([nH]c2c1)CCCC3 | 1 µM | pH 7.4 | 8.08 |
| CCONC(=O)N1CCC[C@H](C(=O)N[C@H](C)c2nc(-c3ccc(C#N)cc3)cs2)C1 | 0.5 µM | – | 17 |
| Cc1ccc(N(c2ccc(NC(=O)CN(C)c3ccccc3N3CCCC3=O)cn2)C(C)C)cc1 | – | – | 270 |
| O=C1NC(CF)(CF)C(=O)N1c1ccc(F)c(C(F)(F)F)c1 | – | – | < 7 |

| Compound | concentration | pH | microsomal CLint [µL/min/mg] |
| --- | --- | --- | --- |
| Cc1ccc(OCC(=O)N[C@@H](Cc2c[nH]c3ccccc23)C(=O)OC(C)C)cc1 | 20 mM | – | 14.6 |
| O=c1c2ccc(Oc3cccc(OC(F)(F)F)c3)cc2[nH]c2cc(Cl)cc(F)c12 | 1 µM | pH 7.4 | 2.96 |
| O=C(O)Cc1ccccc1Nc1c(Cl)cccc1Cl | 2 µM | pH 7.4 | 201 |
| CC1(C)NC(=O)N(c2cccc(C(F)(F)F)n2)C1=O | – | – | < 7 |
| Cc1ccc(Oc2ccc(NC(=O)CN(C)c3ccccc3N3CCCC3=O)cc2)cc1 | – | – | 383 |
| CCOc1ccc(Nc2c3c(nc4ccccc24)CCC3)cc1 | 0.5 µM | – | 37 |
| CC1(C)NC(=O)N(c2ccc(F)c(S(C)(=O)=O)c2)C1=O | – | – | < 7 |
| O=c1c2c([nH]c3cc(Oc4ccc(OC(F)(F)F)cc4)ccc13)CCCC2 | 1 µM | pH 7.4 | 51.8 |
| Cc1ccc(Oc2ccc(NC(=O)COc3ccccc3N3CCCC3=O)cc2)cc1 | – | – | 132 |
| Cc1ccc(Nc2cnnc3ccc(-c4ccc(N5CCN(C)CC5)cc4)cc23)cn1 | – | – | 36 |
| CN(CC(=O)Nc1ccc(N(C)c2ccc(Cl)c(F)c2)cc1)c1ccccc1N1CCCC1=O | – | – | 218 |
| C[C@H]1[C@@H](C(=O)NCc2nc(-c3ccc(C#N)cc3)cs2)CCCN1C(=O)[C@H]1CCC(=O)O1 | 0.5 µM | – | 8 |
| Cc1ccc(N(c2ccc(NC(=O)CN(C)c3ccccc3N3CCCC3=O)cc2)C(C)C)cc1 | – | – | 319 |
| COCC(=O)N1CCC[C@H](C(=O)NCc2nc(-c3cccnc3)cs2)C1 | 0.5 µM | – | < 7 |
| CCC(F)(F)c1cc(N2C(=O)NC(C)(C)C2=O)ccc1F | – | – | < 7 |
| CCOc1ccc(-c2csc(CNC(=O)[C@H]3CCCN(C(=O)COC)C3)n2)cc1 | 0.5 µM | – | 24 |
| COc1ccc(Oc2ccc3c(=O)c4c(F)cc(Cl)cc4[nH]c3c2)cc1 | 1 µM | pH 7.4 | 12.3 |
| CONC(=O)N1CCC[C@H](C(=O)NCc2nc(-c3ccccc3)cs2)C1 | 0.5 µM | – | 7.3 |
| CONC(=O)c1cccc2c1cc(C)n2-c1nc2c(c(NCc3ccccc3)n1)CCCN2 | 1 µM | pH 7.4 | 98.7 |
| O=C(NCc1nc(-c2ccccc2)cs1)[C@H]1CCCN(C(=O)COCC2CC2)C1 | 0.5 µM | – | 102 |
| COc1ccc(Cn2cc(CO[C@@H]3O[C@H]4[C@H](OC[C@H]4O)[C@H]3O)nn2)cc1 | – | – | < 14.4 |
